# Source: PubChem (several laboratories)
# In the library only some 5.3% were active in any assay of this set; here they are far more common.
# Mdm2 MdmX PPI: human Mdm2/MdmX binding inhibition; AID 485346; 3% of 330,000 active; SaOS-2 split-luciferase Mdm2/MdmX complementation, luminescence; O15151+Q00987; inhibition, % at 8 µM;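 active = inhibition of at least 50% at 8 µM in the primary screen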
# T cruzi inh: T. cruzi replication inhibition | AID 1885 | T. cruzi beta-gal in NIH3T3, luminescence, 90 h | inhibition, % (concentration not given with the values) | 1.4% of 300,000 active;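 active = mean inhibition across valid replicates above about 55%, limit read from the data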;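 note: signal also drops with host cell toxicity which is not excluded here; 0% = plate median of DMSO wells and 100% = zero luminescence signal; higher percent means less beta-gal luminescence so fewer parasites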
#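 assay system = mouse NIH/3T3 fibroblasts infected with β-gal-expressing T. cruzi Tulahuen C4 | input = 5,000 NIH/3T3 host cells per well | buffer or medium = DMEM plus 2% FBS | timing = 3 h host attachment, then at least 90 h co-culture | measured by = GalScreen luminescence, 60 min | evaluation = luminescence reflecting intracellular parasite burden, expressed as percent inhibition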
# NLRP3 yeast inh: NALP3 inhibition in yeast; Yeast reconstituted NLRP3/ASC/caspase-1, beta-gal luminescence, 24 h; inhibition, % at 10 µM; 0.39% of 330,000 active;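 active = inhibition of 50% or more; inactive = inhibition below 50%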;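 note: plate controls were induced DMSO wells for no effect and uninduced yeast grown without galactose for full effect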
# Calb FLC: affects C. albicans growth with fluconazole | C. albicans CaCi-2 (fluconazole-resistant clinical isolate) + fluconazole, Alamar Blue growth, 48 h | growth inhibition, % (no concentration beside the values) | 0.57% of 300,000 active | AID 1979;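 active = growth inhibition above about 58% in most replicates, limit read from the data, passing the limit was not always enough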;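 note: all wells also contain fluconazole at 8 µg/ml as a sub-toxic cotreatment; 0% = median of DMSO wells and 100% = median of geldanamycin control wells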
# CSC inhib: cancer stem cell inhibition; cancer stem cell-like cells viability, luminescence; inhibition, % at 7.5 µM; 1.1% of 300,000 active; AID 2717; in the data active = inhibition above about 75%; tested in HMLE shEcad cells
# Beta apoptosis: beta cell apoptosis inhibition. INS-1E cytokine-induced death, ATP luminescence, 48 h; percent of positive-control rescue, neutral wells zero. protection from apoptosis, % (test concentration not listed). 0.8% of 300,000 active. AID 435005;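 active = Every replicate reaches about 75%, or at least half do and their mean reaches it too, limit read from the data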;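 note: 0% = cytokine-treated negative control wells and 100% = positive control rescue; higher means more ATP so stronger rescue from cytokine killing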
# Active calls of the source: *; ? = inconclusive; . = not tested or not shown.
SMILES,Mdm2 MdmX PPI,T cruzi inh,NLRP3 yeast inh,Calb FLC,CSC inhib,Beta apoptosis
Cn1c(SCC(=O)N/N=C/c2ccc([N+](=O)[O-])s2)nnc1-c1ccccc1,45,58*,22,-2,28,?
CC(=O)Cn1cnc2c(cnn2-c2ccc(C)c(C)c2)c1=O,-48,-16,-1,13,2,-3
Cc1ccc2nc(-c3ccc(NS(=O)(=O)c4ccc(F)c(F)c4)cc3)sc2c1,.,12,.,31,103*,0
O=C(NCCCN1CCOCC1)c1csc2c1CCCC2,10,1,16,8,-12,-7
Fc1ccccc1-c1n[nH]c(=S)n1/N=C/c1c[nH]c2ccccc12,33,-15,12,-6,6,-1
Cc1cc(Nc2ccccc2)c2c([N+](=O)[O-])ccc(C)c2n1,19,61*,32,-2,8,-6
O=C1CNc2ccc(C(=O)N3CCN(c4ccccn4)CC3)cc2N1,13,-10,11,15,-9,0
N#CCC(=O)N/N=C/c1cc([N+](=O)[O-])ccc1N1CCCC1,30,-4,10,29,-6,-1
CC(C)(C)CC(=O)Nc1nnc(C(F)(F)F)s1,3,-10,17,82*,-1,3
CCOC(=O)C1(CC2CC2)CCN(Cc2cnc(-c3ccccc3C)nc2)CC1,0,6,8,-8,2,-1
Cc1ccc(O)c(N=Cc2cc(Cc3ccccc3)cc([N+](=O)[O-])c2O)c1,8,-12,38,98*,.,.
COc1cccc(C2C(C(=O)c3cc4ccccc4o3)=C(O)C(=O)N2c2cc(C)on2)c1OC (stereo not given),-2,-3,22,78*,-9,4
COc1ccccc1C(=O)NC(=S)Nc1ccc(N2CCCC2)cc1,12,56*,6,-1,-1,27
CCOc1ccccc1CNC(=O)C1CCN(c2nc3ccccc3o2)CC1,12,5,23,-21,.,-2
COc1ccc(OC)c(NC(=O)CSc2nncc(=O)n2N)c1,4,-19,0,-10,-9,-4
N#Cc1ccccc1COC(=O)c1cccnc1N,-2,-3,22,-15,2,-9
CC(=O)Nc1cc(OC(C)=O)c2nonc2c1OC(C)=O,48,.,26,.,106*,-3
O=C(CCNS(=O)(=O)c1ccccc1)N1CCOCC1,11,-2,8,-2,4,0
N=c1c(S(=O)(=O)c2ccc(Cl)cc2)cc2c(=O)n3ccccc3nc2n1C1CCCC1,50,55*,22,-4,-5,-10
Cc1ccc(/C=C/C(=O)c2cc(Br)ccc2OC(=O)c2ccco2)cc1,39,-6,-11,1,93*,8
CC(C(=O)Nc1ccc(F)c(F)c1F)N(C)CC(=O)Nc1ccccc1Br (stereo not given),17,102*,-5,?,-5,2
CCCCCCCOC(=O)C[N+](C)(C)CCOC1CC2CCC1(C)C2(C)C (stereo not given),.,62*,.,107*,.,.
O=C(COc1ccc(Cl)cc1Cl)N/N=C1\CCCc2ccccc21,13,2,28,?,8,.
CCOC(=O)c1cc2c(=O)n3ccccc3nc2n(CCOC)c1=NC(=O)c1ccncc1,-4,14,8,114*,3,-5
Cc1cccc(-c2noc(CCCC(=O)N3CCOCC3)n2)c1,-2,-2,22,-15,-4,-4
SMILES,Mdm2 MdmX PPI,T cruzi inh,NLRP3 yeast inh,Calb FLC,CSC inhib,Beta apoptosis
Cc1c(CCOC(=O)c2cc([N+](=O)[O-])cc([N+](=O)[O-])c2)sc[n+]1CC(=O)c1ccc(Br)cc1,6,57*,9,-1,38,1
Cc1c(NS(=O)(=O)c2cccs2)cccc1-c1nc2cccnc2s1,-21,-5,6,10,-5,2
CC(C)(C)c1ccc(C(=O)Nc2nnc(Cc3c[nH]c4ccccc34)s2)cc1,-2,28,2,17,96*,4
CC(OC(=O)CN(C)S(=O)(=O)c1ccc(Cl)cc1)C(=O)Nc1ncc(Cl)cc1Cl (stereo not given),6,-31,-2,-3,-9,-3
Cc1nnc(NC(=O)c2cc(-c3ccco3)nc3ccccc23)s1,31,10,26,5,1,-3
COc1ccc(-c2cc(=Nc3c(C)n(C)n(-c4ccccc4)c3=O)c3ccccc3o2)cc1,-54,-5,48,4,-2,3
Cc1ccc(C(=O)Nc2cc(=O)n(C)c(=O)n2C)cc1C,16,-23,0,-1,.,.
CCn1ncc(/C=C/C(=O)Nc2c(C)nn(Cc3ccc(Cl)cc3Cl)c2C)c1C,8,-1,-1,2,.,19
COCCN(CC(=O)Nc1cccc(C)c1C)C(=O)C1(c2ccccc2)CC1,-10,.,10,.,1,3
NC(=O)c1cc(S(=O)(=O)NCCCc2ccccc2)cs1,-10,-1,9,-5,-16,-2
O=C(NC(=S)NNC(=O)c1cc2ccccc2cc1O)c1ccco1,13,1,16,83*,25,30
Cc1ccc2cc(/C=N/NC(=O)[C@H]3C[C@@H]3c3ccccc3)c(Cl)nc2c1,6,55*,-4,-3,6,6
O=[N+]([O-])c1ccc(/C=N/Nc2nc(N3CCCCCC3)nc(N3CCCCCC3)n2)o1,6,76*,18,47,35,4
CCC(C)Sc1cccc(-c2nc3cc(C)ccn3c2NCc2ccccc2)c1 (stereo not given),-23,16,27,3,123*,-4
COc1cc(Cc2cnc(N)nc2N)cc(OC)c1OC,-5,-3,-4,.,-8,-10
CC(C)OC(=O)c1c(N)n(CCCN2CCOCC2)c2nc3ccccc3nc12,11,8,-4,-6,-11,.
O=C(O)c1cnc(-c2ccccc2)nc1Sc1ccc(Cl)cc1Cl,12,-8,2,106*,67,.
COCCNC(=S)N(CCc1c(C)[nH]c2ccc(Cl)cc12)Cc1cccs1,25,52,23,23,79*,0
O=C(CSCc1cccc(Cl)c1)Nc1ccccc1-c1ccccc1,28,6,9,?,75*,-4
Cc1[nH]c(SCC(=O)Nc2cc(S(C)(=O)=O)ccc2Cl)nc1Cc1ccccc1,24,.,15,.,2,-3
Cc1ccc(N=c2c([N+](=O)[O-])nn(-c3ccc4c(c3)OCCO4)n2O)c(Cl)c1,40,75*,0,1,-4,0
Cc1cc(C)c2c(N)c(C(=O)c3ccccc3)sc2n1,8,66*,-7,-4,-2,3
Cc1cc(C)nc(NC(=O)/C=C/c2cccs2)c1,2,-23,34,4,86*,6
O=C(NCc1cc([N+](=O)[O-])ccc1O)c1cccnc1Sc1ccccc1Cl,18,-17,15,86*,-2,4
COc1ccc(CN2C(=O)COc3ccccc32)cc1,9,-1,26,3,4,-7
Cc1c(OCC(=O)NCc2ccccn2)ccc2c3c(c(=O)oc12)CCCC3,2,6,10,-5,-6,5
